The results in this text go back to ChEMBL document CHEMBL1121854, “New antiarrhythmic agents. 5. alpha-Aminoaceto-2,6-xylidides with functionalized amide alkyl substituents” (J Med Chem, 1981).

Series [1] deals with Mus musculus. As to the kind of experiment: Antiarrhythmic activity against arrhythmogenic effects of chloroform in mice after sc administration. The format is functional. The settings on record: Heart. The gist of the method: (§1)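 At 20 min they were exposed to chloroform until respiratory arrest, then given a thoracotomy. Leads I and II plus an epicardial ECG were recorded for 30–40 s. Tachycardia was defined as ≥5 s with a ventricular rate >520 beats/min; absence meant protection.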

The nature of series [2]: Therapeutic index is defined as the ratio of ED50(ataxia)/ED50(protection). The note with it: read-out: Therapeutic index. The gist of the method: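 Ratio of ED50 for ataxia to ED50 for protection against chloroform-induced ventricular tachycardia in mice. Both ED50 values were derived by Berkson's logit chi-square method from percent responders across dose groups.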

Series [3] concerns Mus musculus. As to the kind of experiment: Acute CNS toxicity against arrhythmogenic effects of chloroform in mice after sc administration. The format is functional. The note with it: Central nervous system.
In series [4] the test system is Mus musculus. As to the kind of experiment: Acute CNS toxicity against arrhythmogenic effects of chloroform in mice after sc administration. The settings on record: Central nervous system. The format is functional.
Series [5] has as its system Ovis aries. As to the kind of experiment: Duration of spinal anesthesia at the anal region was measured in sheep at dose.40(mg/kg). The format is functional. The gist of the method: (§2)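 Sterile solutions held 20 mg/mL base (2%) and 50 mg/mL glucose, made from the salts and adjusted to pH 6.1–6.5 with dilute NaOH. 2 mL was injected intrathecally in sheep. Onset of block was recorded at the anal region and hind-limb digits. Duration of pain block at both sites and of loss of weight support was noted. 5% glucose served as vehicle control.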

Series [6] relates to Mus musculus. Description: Antiarrhythmic activity against arrhythmogenic effects of chloroform in mice after sc administration. The class given is functional. The settings on record: Heart. Summed up: as §1
The subject of series [7] is Ovis aries. Description: Duration of spinal anesthesia at the digits of the hind limbs was measured in sheep at dose.40(mg/kg). The format is functional, Hindlimb. Summed up: as §2
Series [8] has as its system Ovis aries. As to the kind of experiment: Duration of spinal anesthesia at the weight support was measured in sheep at dose.40(mg/kg). The class given is functional. The gist of the method:
as §2

Series [9] has as its system Ovis aries. As to the kind of experiment: Onset of spinal anesthesia at the digits of the hind limbs was measured in sheep at dose 40(mg/kg). The class given is functional, Hindlimb. The gist of the method: as §2
Series [10] concerns Ovis aries. Description: Onset of spinal anesthesia at the anal region was measured in sheep at dose 40(mg/kg). The format is functional. Summed up: as §2
The test system of series [11] is Ovis aries. As to the kind of experiment: Duration of spinal anesthesia at the digits of the hind limbs was measured in sheep at dose. 40 mg/kg; 0-140. The format is functional, Hindlimb. Summed up: as §2
The test system of series [12] is Ovis aries. Description: Onset of spinal anesthesia at the digits of the hind limbs was measured in sheep at dose 40 (mg/kg); 5-50.
For series [13], the system named is Ovis aries. As to the kind of experiment: Duration of spinal anesthesia at the weight support was measured in sheep at dose. 40 mg/kg; 0-165. The format is functional. Summed up:
as §2

Series [14] concerns Ovis aries. Description: Onset of spinal anesthesia at the anal region was measured in sheep at dose 40(mg/kg); 5-50. The format is functional. Summed up: as §2
In series [15] the test system is Ovis aries. Description: Duration of spinal anesthesia at the anal region was measured in sheep at dose. 40 mg/kg; 50-300. The class given is functional. The gist of the method:
as §2

Series [16] has as its system Ovis aries. Description: Duration of spinal anesthesia at the digits of the hind limbs was measured in sheep at dose 40(mg/kg). The format is functional, Hindlimb. Summed up:
as §2

Series [17] relates to Ovis aries. As to the kind of experiment: Duration of spinal anesthesia at the weight support was measured in sheep at dose 40(mg/kg). The format is functional. The gist of the method: as §2
Series [18] concerns Ovis aries. As to the kind of experiment: Duration of spinal anesthesia at the anal region was measured in sheep at dose 40(mg/kg). The format is functional. The gist of the method:
as §2

Series [19] relates to Ovis aries. Description: Onset of spinal anesthesia at the digits of the hind limbs was measured in sheep at dose 30(mg/kg). The class given is functional, Hindlimb.
The test system of series [20] is Ovis aries. Description: Onset of spinal anesthesia at the anal region was measured in sheep at dose 30(mg/kg). The format is functional.
The test system of series [21] is Ovis aries. Description: Onset of spinal anesthesia at the digits of the hind limbs was measured in sheep at dose 10 (mg/kg). The class given is functional, Hindlimb.
Series [22] deals with Ovis aries. As to the kind of experiment: Duration of spinal anesthesia at the anal region was measured in sheep at dose 10(mg/kg). The format is functional.
Series [23] deals with Ovis aries. As to the kind of experiment: Duration of spinal anesthesia at the weight support was measured in sheep at dose 10(mg/kg). The format is functional.
In series [24] the test system is Ovis aries. Description: Duration of spinal anesthesia at the digits of the hind limbs was measured in sheep at dose 10(mg/kg). The format is functional, Hindlimb.
In series [25] the test system is Ovis aries. As to the kind of experiment: Onset of spinal anesthesia at the anal region was measured in sheep at dose 10(mg/kg). The format is functional.

Take `CCOCCN(C(=O)CN(CC)CC)c1c(C)cccc1C`: the values for the ED50 in the series with Mus musculus [1] and with Mus musculus [3] were 60 µmol/kg and 80 µmol/kg, respectively. The selectivity ratio in [2] turned out to be 1.3.

Consider `Cc1cccc(C)c1N(CCN)C(=O)CN`, for which the figures for the median effective dose (ED50) with Mus musculus [1] and with Mus musculus [3] were 390 µmol/kg and 1050 µmol/kg, respectively. Besides, the selectivity ratio in series [2] was 2.7.

As to `CCN(CC)CCN(C(=O)CN(CC)CC)c1c(C)cccc1C`, the 50% effective dose (ED50) came out at 600 µmol/kg in the series with Mus musculus [4] and 460 µmol/kg in the series on Mus musculus [6]. Besides, the Duration of block with Ovis aries [5], in the series on Ovis aries [7] and with Ovis aries [8] was 0 min throughout. Also, the selectivity ratio in series [2] was 1.3.

For `CCN(CC)CC(=O)N(CCN)c1c(C)cccc1C`, the ED50 was 120 µmol/kg in the series with Mus musculus [1] and 560 µmol/kg with Mus musculus [3]. For the same molecule, the Duration of block is recorded as 270 min with Ovis aries [5], 132 min in the series on Ovis aries [7] and 195 min with Ovis aries [8]. In addition, the selectivity ratio in series [2] came out at 4.7. In addition, the figures for the Onset of block in the series on Ovis aries [9] and with Ovis aries [10] were 15 min and 5 min, respectively.

As to `Cc1cccc(C)c1N(CCO)C(=O)CN`, the values for the median effective dose (ED50) in the series with Mus musculus [4] and with Mus musculus [6] were 1080 µmol/kg and 1260 µmol/kg, respectively. The selectivity ratio in series [2] worked out at 0.9.

Turning to `CCN(CC)CC(=O)N(CCO)c1c(C)cccc1C`, the median effective dose (ED50) in the series on Mus musculus [1] is 180 µmol/kg; in the series with Mus musculus [3], 490 µmol/kg. For the same molecule, the selectivity ratio in series [2] came to 2.7.

For `CCCN(C(=O)CN(CC)CC)c1c(C)cccc1C`, the results for the ED50 in the series on Mus musculus [1] and in the series with Mus musculus [3] were 170 µmol/kg and 150 µmol/kg, respectively. Also, the selectivity ratio in series [2] was 0.9.

In the case of `CCN(CC)CCN(C(=O)CN)c1c(C)cccc1C`, the results for the ED50 in the series on Mus musculus [1] and with Mus musculus [3] were 690 µmol/kg and 1130 µmol/kg, respectively. The Duration of block in the series with Ovis aries [11] was 0 min; with Ovis aries [13], 0 min; in the series with Ovis aries [15] it was 50 min. Besides, the Onset of block with Ovis aries [12] and in the series with Ovis aries [14] was 19 min in each case. Moreover, the selectivity ratio in series [2] turned out to be 1.6.

Consider `CCN(CC)CCN(C(=O)CN1C(=O)c2ccccc2C1=O)c1c(C)cccc1C`, for which the median effective dose (ED50) in the series with Mus musculus [4] and in the series on Mus musculus [6] was 10 µmol/kg in each case. In addition, the selectivity ratio in series [2] is 1.

On to `CCN(CC)CC(=O)N(CC)c1c(C)cccc1C`, for which the ED50 with Mus musculus [1] worked out at 140 µmol/kg; with Mus musculus [3], 210 µmol/kg. The selectivity ratio in [2] amounted to 1.5.

As for `CCOCCN(C(=O)CN)c1c(C)cccc1C`, the 50% effective dose (ED50) came to 190 µmol/kg in the series with Mus musculus [1] and 170 µmol/kg with Mus musculus [3]. Besides, the selectivity ratio in series [2] is 0.9.

Take `OC[C@H]1OC(O)[C@H](O)[C@@H](O)[C@@H]1O` (some centres undefined) [DEXTROSE]: the Duration of block in the series with Ovis aries [16], in the series with Ovis aries [17] and with Ovis aries [18] was 0 min each time.

On to `Cc1cccc(C)c1NC(=O)CN` [GLYCINEXYLIDIDE], for which the figures for the ED50 in the series with Mus musculus [4] and with Mus musculus [6] were 620 µmol/kg and 840 µmol/kg, respectively. Moreover, the selectivity ratio in [2] came out at 0.7.

For the molecule `CCN(CC)CC(=O)Nc1c(C)cccc1C` [LIDOCAINE], the ED50 was 180 µmol/kg with Mus musculus [4] and 210 µmol/kg in the series on Mus musculus [6]. For the same molecule, the Onset of block with Ovis aries [19] was 1.4 min; in the series with Ovis aries [20], 1 min.

As for `CCCCNc1ccc(C(=O)OCCN(C)C)cc1` [TETRACAINE], the Onset of block was found to be 1.2 min in the series on Ovis aries [21] and 1.13 min with Ovis aries [25]. The Duration of block in the series on Ovis aries [22] is 302 min; with Ovis aries [23], 458 min; in the series with Ovis aries [24], 285 min.

As for `Cc1cccc(C)c1NC(=O)C(C)N` (centres undefined) [TOCAINIDE], the ED50 in the series with Mus musculus [4] amounted to 760 µmol/kg; with Mus musculus [6], 550 µmol/kg. Moreover, the selectivity ratio in series [2] turned out to be 1.4.

A word on the ED50: it is the midpoint of the dose-response relation. A higher ED50 goes with a need for a large dose.
